ABHD5-PLIN5 inh: blocks binding of human ABHD5 to perilipin-5; inhibition, % at 4 µM; 360,000 tested, 0.78% active; Q00G26+Q8WTS1; Split G. princeps luciferase complementation, luminescence, 4 h;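 active = inhibition above the mean inhibition across every tested compound plus 3 SD, cut at about 22% in these data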;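 note: 0% = DMSO only wells and the 100% control is not disclosed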
Target sequence (Q00G26 whole entry, looked up): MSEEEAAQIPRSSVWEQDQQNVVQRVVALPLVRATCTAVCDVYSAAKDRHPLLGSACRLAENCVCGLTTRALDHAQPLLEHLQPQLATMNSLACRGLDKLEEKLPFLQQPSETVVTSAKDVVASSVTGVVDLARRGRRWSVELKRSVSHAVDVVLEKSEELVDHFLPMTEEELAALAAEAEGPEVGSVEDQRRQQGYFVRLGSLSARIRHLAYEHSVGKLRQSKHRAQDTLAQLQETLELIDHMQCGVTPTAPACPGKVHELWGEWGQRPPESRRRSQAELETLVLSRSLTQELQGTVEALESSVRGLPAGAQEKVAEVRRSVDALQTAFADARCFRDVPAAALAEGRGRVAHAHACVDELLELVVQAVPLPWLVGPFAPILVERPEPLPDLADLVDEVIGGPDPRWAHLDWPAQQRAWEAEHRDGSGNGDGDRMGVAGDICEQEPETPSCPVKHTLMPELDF
Target sequence (Q8WTS1 whole entry, looked up): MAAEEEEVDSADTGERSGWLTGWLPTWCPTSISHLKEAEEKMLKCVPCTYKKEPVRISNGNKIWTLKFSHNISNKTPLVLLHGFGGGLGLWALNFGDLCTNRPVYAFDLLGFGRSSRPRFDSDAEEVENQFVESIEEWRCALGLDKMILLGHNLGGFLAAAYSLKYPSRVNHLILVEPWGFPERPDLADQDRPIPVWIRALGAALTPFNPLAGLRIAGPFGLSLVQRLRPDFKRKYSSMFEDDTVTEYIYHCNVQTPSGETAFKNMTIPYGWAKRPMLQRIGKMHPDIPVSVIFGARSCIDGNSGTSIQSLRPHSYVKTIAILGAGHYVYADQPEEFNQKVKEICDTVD
CHOP UPR activ: apoptotic UPR (CHOP) activation; 330,000 tested, 0.34% active; CHO-CHOP luciferase reporter, luminescence; percent of tunicamycin response over DMSO baseline; activation, % at 10 µM;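 active = at 10 µM dose, activation of 40% or more, normalized to positive control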;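 note: 100% = tunicamycin at 10 µg/mL and 0% = DMSO alone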
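Test system: CHO-CHOP cells, stable luciferase reporter of PERK-eIF2a-CHOP signalling | Quantity: 500 CHO-CHOP cells per well | Buffer or medium: F12 plus 10% serum | Compound dosing: 10 µM single point, 0.5% DMSO | Schedule: 6 h compound treatment, 37 °C | Signal: Luciferase luminescence | Control set: Tunicamycin high control, DMSO low control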
Exocytosis inh: blocks lytic granule exocytosis; TALL-104 LAMP-1 surface exposure, flow cytometry; cells stimulated with thapsigargin and PMA; 360,000 tested, 0.66% active; inhibition, % at 10 µM; AID 651702;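 active = inhibition above about 55%, limit read from the data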
Mdm2 MdmX PPI: disrupts the human Mdm2-MdmX interaction | SaOS-2 split-luciferase Mdm2/MdmX complementation, luminescence | inhibition, % at 8 µM | 330,000 tested, 3% active;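 active = inhibition of at least 50% at 8 µM in the primary screen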
UPR XBP1 act: activators of adaptive arm of unfolded protein response (XBP1); activation, % at 20 µM; CHO-XBP1 luciferase reporter, IRE1-XBP1 UPR activation, luminescence; percent of tunicamycin response, DMSO as zero; 330,000 tested, 0.33% active; AID 463104;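 active = versus positive control, 20 µM dose yields 30% or more activation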;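 note: 100% = tunicamycin at 10 µg/mL and 0% = DMSO only wells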
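Material: CHO cell line with stable XBP1 luciferase reporter; buffer or medium: F12 medium containing 10% fetal bovine serum; compound: single point, 20 µM final compound, 1% DMSO; incubation: 6 h treatment, 37 °C; measured by: glow luminescence from Steady-Glo reagent; evaluation: activation, % of tunicamycin; control set: tunicamycin high, DMSO low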
XBP1 UPR conf: adaptive UPR (XBP1) activation, confirmed; shares compounds with UPR XBP1 act; CHO-XBP1 IRE1-XBP1 luciferase reporter, luminescence; activation, % at 20 µM; 1,000 tested, 63% active;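 active = reporter signal at least 30% of the positive control's activation in two or more of four replicate wells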;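 note: plate controls were DMSO negative control for no effect and tunicamycin 10 µg/mL positive control for full effect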
Mdm2 MdmX conf: human Mdm2/MdmX binding inhibition, confirmed; shares compounds with Mdm2 MdmX PPI; luminescent assay; inhibition, % at 8 µM; 10,000 tested, 55% active; in the data active = inhibition above about 40%
Full FLuc ctr: counter-screen for Mdm2/MdmX inhibitors: full-length luciferase | SaOS-2 full-length luciferase counterscreen, luminescence | inhibition, % at 8 µM | shares compounds with Mdm2 MdmX PPI | AID 504607 | 6,200 tested, 77% active;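 active = mean inhibition at 8 µM reaching about 37%, which flags the compound as non-specific, limit read from the data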;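 note: p53-null SaOS-2 cells with luciferase driven by a doxycycline-inducible promoter; compound on cells about two nights before reading with doxycycline added after day one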
* marks the source's active call; other numbers are inactive results; . = not tested or not shown. Only some compounds are listed: those with a hit (about 4% of all), similar ones and a draw of the others.

SMILES	ABHD5-PLIN5 inh	CHOP UPR activ	Exocytosis inh	Mdm2 MdmX PPI	UPR XBP1 act	XBP1 UPR conf	Mdm2 MdmX conf	Full FLuc ctr
CCC(C)Nc1nc(N)c([N+](=O)[O-])c(NC2CCCCC2)n1 (centres undefined)	-7	0	-7	24	35*	31*	.	.
O=C(Cc1csc(Nc2nc(=S)[nH]c3ccccc23)n1)NCCCN1CCN(c2ccccc2F)CC1	5	3	84*	98*	64*	19	32	.
Cc1[nH]c2ccccc2c1C(c1ccccn1)N1CCCC1 (centres undefined)	1	1	0	31	-1	.	.	.
O=C(c1[nH]c(C(F)(F)F)nc1-c1ccccc1)N1CCN(c2ncccn2)CC1	-2	.	-1	.	.	.	.	.
Cc1cc(-n2c(SCC(=O)Nc3ccc(F)c(F)c3)nc3n[nH]c(C)c3c2=N)ccc1Cl	2	10	-2	94*	34*	60*	71*	42*
COc1cc(/C=C(\C#N)c2nc3ccccc3[nH]2)cc(Br)c1OCc1ccc(F)cc1	-2	1	2	75*	110*	128*	33	39*
Cc1oc2c(c1C(=O)O)C(=O)c1ccccc1C2=O	-9	3	-2	24	2	.	.	.
CCOC(=O)c1c(Nc2ccc(Cl)cc2)sc(/C=C2\C=Nc3ccccc32)c1O	4	4	9	64*	38*	15	18	.
O=S1(=O)CC(N2CCCC2)CN1C1CCCC1 (centres undefined)	5	.	5	.	.	.	.	.
Cc1cn(-c2cc(C(=O)Nc3ccc(C)c(NC(=O)N4CCNC4=O)c3)cc(C(F)(F)F)c2)cn1	-7	-1	-8	20	-3	.	.	.
CC1(C)C[C@H](O)[C@]2(CO)[C@H](O)C[C@]3(C)C(=CCC4[C@@]5(C)CC[C@H](O)C(C)(C)C5CC[C@]43C)[C@@H]2C1 (some centres undefined)	7	39	-5	100*	146*	73*	28	.
Oc1cccc(-c2nc3c4c(ncn3n2)-c2ccccc2CC42CCCC2)c1	-29	5	34	58*	31*	50*	7	.
CC(Sc1nnc(-c2ccco2)n1-c1ccccc1)C(=O)NCC1CCCO1 (centres undefined)	3	1	-1	-25	7	.	.	.
CCn1ncc(CNC(=O)CCCSc2nc(-c3ccco3)cc(C(F)(F)F)n2)c1C	2	1	0	18	-5	.	.	.
Cn1nc(C(F)(F)F)c(/C=N/OC(=O)c2ccccc2)c1SCc1ccc(Cl)cc1	3	12	1	33	48*	90*	.	.
Cc1ccc(Sc2c(O)c3ccccc3n(C)c2=O)cc1	1	.	4	.	.	.	.	.
O=C(Nc1ccc(F)cc1)Nc1cnccn1	-2	0	0	-5	-1	.	.	.
COC(=O)c1cccc(-n2c(CCC(=O)O)ccc2-c2cccs2)c1	22	3	16	-21	6	.	.	.
Brc1ccc(C2=Nn3c(nnc3-c3n[nH]c4c3CCC4)SC2)cc1	1	1	46	80*	37*	49*	80*	73*
Oc1cc(-c2ccc(N3CCCCC3)nc2)cc2cccnc12	2	7	47	98*	56*	52*	97*	50*
COc1cc(C(=O)N/N=C/c2ccsc2C)cc(OC)c1OC	1	-1	2	77*	30*	17	67*	89*
CCn1c(C)cc(/C=C2/NC(=O)N(Cc3ccccc3F)C2=O)c1C	-4	0	-1	-5	2	.	.	.
Cc1ccc(Cn2c(=N)n(CC(=O)c3ccc([N+](=O)[O-])cc3)c3ccccc32)cc1	-3	15	55	98*	67*	18	18	.
N#C/C(=C\c1cccc(Oc2ccc(C(F)(F)F)cc2[N+](=O)[O-])c1)c1nc2ccccc2[nH]1	3	-1	-6	38	-2	.	.	.
C=C(C)C(O)CC/C(C)=C/Cc1c(O)ccc(C(=O)/C=C/c2ccc(O)cc2)c1O (centres undefined)	3	-4	13	47	-8	.	.	.
SMILES	ABHD5-PLIN5 inh	CHOP UPR activ	Exocytosis inh	Mdm2 MdmX PPI	UPR XBP1 act	XBP1 UPR conf	Mdm2 MdmX conf	Full FLuc ctr
O=C(Nc1ccc([N+](=O)[O-])cc1)c1nc[nH]c1C(=O)NC1CCCCC1	-5	24	0	67*	166*	172*	19	.
Brc1cc(Br)c2ncnc(N3CCCCC3)c2c1	-1	-1	1	89*	59*	41*	64*	28
Cc1nnc(N2CCCC(C(=O)Nc3cc(F)ccc3F)C2)c2nn(-c3ccccc3)c(C)c12 (centres undefined)	8	5	19	96*	41*	0	50*	73*
CC(=O)CCc1oc2ccc([N+](=O)[O-])cc2c1-c1ccc(C)o1	-9	0	11	21	-3	.	.	.
Cc1ccccc1Cn1c(=N)n(CC(O)c2ccco2)c2ccccc21 (centres undefined)	2	-3	-4	38	1	.	.	.
CC(C)CNc1nnnc2c1sc1nc(N3CCOCC3)c3c(c12)CC(C)(C)SC3	0	8	-1	35	9	.	.	.
Cc1c(-c2ccc(/C=N/NC(=O)C(=O)Nc3ccccc3F)o2)cccc1[N+](=O)[O-]	3	18	-5	56*	73*	7	-1	.
CCC(Sc1nnc2c3ccccc3n(CC)c2n1)C(=O)Nc1sc2c(c1C#N)CCCC2 (centres undefined)	1	12	1	3	163*	157*	.	.
CCN(Cc1cc2ccccc2[nH]c1=O)C(=O)C1CCCCC1	2	-1	2	11	0	.	.	.
CC1=CC(C)(C)N2C(=O)C(=O)c3cc(OC(=O)c4ccco4)cc1c32	-2	1	2	75*	41*	57*	59*	52*
Cc1ccc(NS(=O)(=O)c2cc([N+](=O)[O-])ccc2N/N=C/c2sc(N3CCOCC3)nc2-c2ccccc2)c(C)c1	-4	31	7	86*	36*	31*	22	.
COc1ccc(C(=O)Nc2nccs2)cc1[N+](=O)[O-]	-3	2	-1	-3	4	.	.	.
CCCOc1cccc(NC(=O)c2c(-c3ccccc3)noc2C)c1	-4	0	-4	-7	2	.	.	.
CCCn1c(Nc2nc3ccccc3n2C)nc2ccccc21	-7	1	2	90*	55*	57*	100*	53*

Source: PubChem BioAssay (several laboratories)
